Entries after “also recorded” stand apart in the source; their conditions may differ.
Assays:
[1] = biological target: T1, SmARG (S. mansoni arginase) (Schistosoma mansoni, UniProt Q6WVP6); assay: Isothermal titration calorimetry of SmARG–inhibitor complexes; format: binding; details: ITC Kd
T1 sequence (Q6WVP6 1-364): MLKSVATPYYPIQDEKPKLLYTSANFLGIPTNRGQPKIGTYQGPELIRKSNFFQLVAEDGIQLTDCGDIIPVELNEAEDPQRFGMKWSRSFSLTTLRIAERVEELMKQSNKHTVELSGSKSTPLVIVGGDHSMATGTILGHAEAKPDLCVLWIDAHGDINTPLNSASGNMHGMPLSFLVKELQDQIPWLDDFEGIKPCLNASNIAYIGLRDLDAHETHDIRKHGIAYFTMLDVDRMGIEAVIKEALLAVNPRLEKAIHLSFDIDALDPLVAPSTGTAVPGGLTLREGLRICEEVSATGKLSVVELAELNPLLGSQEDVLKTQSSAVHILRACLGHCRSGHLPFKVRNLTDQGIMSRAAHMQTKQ

[2] = system: human arginase I; assay: Isothermal titration calorimetry, human arginase I; format: binding; details: ITC Kd, human arginase I versus SmARG
[3] = system: S. mansoni schistosomula; assay: Helminth fluorescence bioassay; format: cell-based, Schistosoma mansoni; details: 100 μM, in vitro cocultivation
In short: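 S. mansoni schistosomula were mechanically transformed and exposed to test compound at 100 μM final. Incubation was 24 h (also 72 h) at 37 °C in humidified 5% CO2. Viability was then scored by the helminth fluorescence bioassay, in duplicate.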

[4] = system: human arginase I; details: cited from earlier work
[5] = biological target: T1, SmARG (S. mansoni arginase); assay: Colorimetric arginase activity assay; format: biochemical; details: Figure S2b
In short: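 Recombinant SmARG was expressed in E. coli BL21(DE3) and purified by Talon affinity then size exclusion into bicine pH 8.5 with 100 μM MnCl2. Reactions used 0.5–50 mM L-arginine in 50 mM EPPS pH 8.5 with 100 μM MnCl2, started with 1 μM enzyme at 21 °C and stopped after 1 min with acid/α-isonitrosopropiophenone. Samples were heated 1 h at 90 °C and urea read at A550. Ki came from a competitive-inhibition Michaelis–Menten fit, in triplicate.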

enhancement of affinity compared with the parent SmARG–ABH complex [1] [fold] | Compound | schistosomula viability or morphology ([3]; 24 h, 37 °C, absence of host) | schistosomula viability or morphology ([3]; 72 h (data not shown)) | other results
5 | N[C@@](CCCCB(O)O)(C(=O)O)C1CCN(Cc2ccc(Cl)c(Cl)c2)CC1 (racemic) [ABHDP, (R)-2-amino-6-borono-2-[1-(3,4-dichlorobenzyl)piperidin-4-yl]hexanoic acid] |  |  | 
 | N[C@@H](CCCCB(O)O)C(=O)O [ABH, 2(S)-amino-6-boronohexanoic acid] | no significant difference; also recorded: do not affect parasite viability | no significant difference | tighter binding to human arginase I than to SmARG [2]: 260 fold; preferential inhibition of human arginase I compared with nor-NOHA [4]: at least 10 fold
2 | N[C@](CCCCB(O)O)(CCN1CCCCC1)C(=O)O [ABHPE, (R)-2-amino-6-borono-2-[2-(piperidin-1-yl)ethyl]hexanoic acid] |  |  | 
 | Cl.O=C(O)CCP(CCC(=O)O)CCC(=O)O [TCEP, Tris(2-carboxyethyl)phosphine hydrochloride] |  |  | SmARG activity in the presence of reducing reagents [5]: severely attenuated
 | N=C(NO)NCC[C@H](N)C(=O)O [nor-NOHA, nor-N-hydroxy-L-arginine] | no significant difference; also recorded: do not affect parasite viability | no significant difference | more effective than ABH in binding to SmARG ([1]; N-hydroxyguanidinium moiety versus tetrahedral boronate anion of ABH): ~4 fold
